Data taken from ChEMBL document CHEMBL2380310, “Discovery of 7-oxopyrazolo[1,5-a]pyrimidine-6-carboxamides as potent and selective CB(2) cannabinoid receptor inverse agonists” (J Med Chem, 2013).

Experiments:
Homo sapiens = organism: Homo sapiens; test: Selectivity index, ratio of Ki for human CB1 receptor to Ki for human CB2 receptor
Cannabinoid receptor 1 [1] = target: T1, Cannabinoid receptor 1 (Homo sapiens, UniProt P21554); test: Displacement of [3H]CP-55940 from human CB1 receptor expressed in CHO cell membrane at > 10 uM after 90 mins by scintillation counting analysis; format: cell membranes
T1 sequence (P21554 whole entry): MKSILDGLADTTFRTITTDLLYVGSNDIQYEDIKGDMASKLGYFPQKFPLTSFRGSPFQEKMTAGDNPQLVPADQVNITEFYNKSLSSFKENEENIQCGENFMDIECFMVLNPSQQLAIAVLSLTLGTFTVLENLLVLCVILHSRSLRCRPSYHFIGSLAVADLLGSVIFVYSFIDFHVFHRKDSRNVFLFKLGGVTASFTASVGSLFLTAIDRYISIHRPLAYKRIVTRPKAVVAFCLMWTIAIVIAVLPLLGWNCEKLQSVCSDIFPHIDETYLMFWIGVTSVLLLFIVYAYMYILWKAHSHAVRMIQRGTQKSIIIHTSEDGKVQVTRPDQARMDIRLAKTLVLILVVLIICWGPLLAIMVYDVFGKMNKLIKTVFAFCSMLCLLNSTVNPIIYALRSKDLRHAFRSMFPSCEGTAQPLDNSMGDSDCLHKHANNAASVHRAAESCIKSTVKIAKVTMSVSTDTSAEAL
Outline: (§1)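 Membranes from CHO cells stably expressing human CB₁ (G418-maintained), suspended in 50 mM Tris-HCl, 0.5% BSA, 5 mM MgCl₂, 2.5 mM EDTA, pH 7.4. Displacement of 0.5 nM [³H]CP-55,940 by 1 nM–10 μM compound, 90 min, 30 °C. Filtration on GF/C, scintillation counting. Cheng-Prusoff Ki, LIGAND fitting; mean SEM, n = 4.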

Cannabinoid receptor 1 [2] = target: Cannabinoid receptor 1 (Rattus norvegicus, UniProt P20272); test: Displacement of [3H]CP-55940 from Sprague-Dawley rat brain CB1 receptor after 90 mins by scintillation counting analysis
Sequence of Cannabinoid receptor 1 (Rattus norvegicus, UniProt P20272) (P20272 whole entry): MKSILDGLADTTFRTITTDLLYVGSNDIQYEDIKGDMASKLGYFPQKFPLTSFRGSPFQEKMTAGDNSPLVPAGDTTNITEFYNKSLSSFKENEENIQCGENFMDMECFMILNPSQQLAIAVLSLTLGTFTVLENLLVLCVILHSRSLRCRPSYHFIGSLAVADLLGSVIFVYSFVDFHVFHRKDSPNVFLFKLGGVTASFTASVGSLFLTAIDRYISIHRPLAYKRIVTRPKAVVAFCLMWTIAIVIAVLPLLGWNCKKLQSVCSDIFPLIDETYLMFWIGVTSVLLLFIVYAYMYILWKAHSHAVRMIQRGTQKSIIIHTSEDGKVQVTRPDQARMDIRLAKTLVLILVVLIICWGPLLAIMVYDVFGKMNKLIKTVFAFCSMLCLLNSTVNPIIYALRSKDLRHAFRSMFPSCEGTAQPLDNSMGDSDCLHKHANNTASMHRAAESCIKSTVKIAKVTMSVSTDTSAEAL
Outline: (§2)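 Competition with [³H]CP-55,940 (1.0 nM stated in rat CB₁ section; 0.5 nM in general protocol) against 1 nM–10 μM compound, 90 min at 30 °C. GF/C filtration, scintillation counting. Ki via Cheng-Prusoff; mean SEM, n = 4.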

Cannabinoid receptor 2 [3] = target: T2, Cannabinoid receptor 2 (Homo sapiens, UniProt P34972); test: Inverse agonist activity at human CB2 receptor expressed in CHO cell membrane assessed as increase in forskolin-stimulated cAMP production at 10 uM by scintillation counting analysis relative to WIN55212-2
T2 sequence (P34972 whole entry): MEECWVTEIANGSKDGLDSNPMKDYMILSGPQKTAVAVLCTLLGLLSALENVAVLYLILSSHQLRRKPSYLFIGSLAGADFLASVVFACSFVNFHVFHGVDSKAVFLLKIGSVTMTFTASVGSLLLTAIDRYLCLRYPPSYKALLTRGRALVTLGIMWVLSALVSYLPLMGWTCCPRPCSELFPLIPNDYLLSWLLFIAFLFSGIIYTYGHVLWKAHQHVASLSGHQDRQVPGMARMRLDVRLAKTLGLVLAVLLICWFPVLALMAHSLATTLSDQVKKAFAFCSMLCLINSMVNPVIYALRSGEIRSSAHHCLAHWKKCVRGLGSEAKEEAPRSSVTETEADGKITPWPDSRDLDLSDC
Outline: (§3)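 Whole hCB₂ CHO cells (1 × 10⁶/assay) in HEPES-buffered saline with glucose, pH 7.4, preincubated 10 min at 37 °C with 0.5 mM Ro 20-1724. Compound at 1 or 10 μM with 1 μM forskolin. Stopped with cold 6% TCA, ether-extracted; cAMP measured by [³H]cAMP competition binding with adrenal binding protein. Expressed as % increase versus WIN 55,212-2 (set −100%); n = 4.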

Cannabinoid receptor 2 [4] = target: T2, Cannabinoid receptor 2; test: Displacement of [3H]CP-55940 from human CB2 receptor expressed in CHO cell membrane after 60 mins by scintillation counting analysis; format: cell membranes
Outline: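 Human CB₂-expressing CHO cell membranes in 50 mM Tris-HCl, 0.5% BSA, 5 mM MgCl₂, 1 mM EDTA, pH 7.4. Binding of 0.5 nM [³H]CP-55,940 competed with 1 nM–10 μM compound for 60 min at 30 °C, then GF/C filtration and scintillation counting. Ki by Cheng-Prusoff from IC50; mean SEM of n = 4.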

Cannabinoid receptor 1 [5] = target: T1, Cannabinoid receptor 1; test: Displacement of [3H]CP-55940 from human CB1 receptor expressed in CHO cell membrane after 90 mins by scintillation counting analysis; format: cell membranes; outline: as §1
[6] = target: Cannabinoid receptor 1 (Rattus norvegicus) (UniProt P20272); test: Displacement of [3H]CP-55940 from Sprague-Dawley rat brain CB1 receptor at > 10 uM after 90 mins by scintillation counting analysis; outline: as §2
Sequence of Cannabinoid receptor 1 (Rattus norvegicus) (P20272 whole entry): as the sequence (P20272 whole entry) above

Cannabinoid receptor 2 [7] = target: T3, Cannabinoid receptor 2 (Rattus norvegicus, UniProt Q9QZN9); test: Displacement of [3H]CP-55940 from Sprague-Dawley rat spleen CB2 receptor after 60 mins by scintillation counting analysis
T3 sequence (Q9QZN9 whole entry): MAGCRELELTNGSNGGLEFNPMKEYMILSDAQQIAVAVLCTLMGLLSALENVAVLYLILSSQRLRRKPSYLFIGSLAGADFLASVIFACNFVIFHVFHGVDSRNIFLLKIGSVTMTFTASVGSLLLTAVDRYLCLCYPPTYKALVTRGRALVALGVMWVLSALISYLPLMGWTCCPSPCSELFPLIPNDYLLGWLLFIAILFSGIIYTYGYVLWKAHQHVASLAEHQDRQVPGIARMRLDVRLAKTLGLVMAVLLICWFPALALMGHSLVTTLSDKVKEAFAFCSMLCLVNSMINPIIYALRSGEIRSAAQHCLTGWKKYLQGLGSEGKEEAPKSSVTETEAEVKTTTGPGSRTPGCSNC
Outline: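 Competed against 0.5 nM [³H]CP-55,940 using 1 nM–10 μM compound for 60 min at 30 °C. Bound ligand collected on GF/C filters and counted. Ki from IC50 by Cheng-Prusoff; mean SEM of n = 4.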

Cannabinoid receptor 2 [8] = target: T2, Cannabinoid receptor 2; test: Inverse agonist activity at human CB2 receptor expressed in CHO cell membrane assessed as increase in forskolin-stimulated cAMP production at 1 uM by scintillation counting analysis relative to WIN55212-2; outline: as §3

| SMILES | Ratio Ki (Homo sapiens) | Activity (Cannabinoid receptor 1 [1]) [%] | Ki (Cannabinoid receptor 1 [2]) [nM] | Activity (Cannabinoid receptor 2 [3]) [%] | Ki (Cannabinoid receptor 2 [4]) [nM] | Ki (Cannabinoid receptor 1 [5]) [nM] | Activity [6] [%] | Ki (Cannabinoid receptor 2 [7]) [nM] | Activity (Cannabinoid receptor 2 [8]) [%] |
| --- | --- | --- | --- | --- | --- | --- | --- | --- | --- |
| CCCCCn1cc(C(=O)NC23CC4CC(CC(C4)C2)C3)c(=O)n2nc(-c3cc(C)cs3)cc12 | > 666 | 13 | > 10000 | 97 | 15 | > 10000 | 15 | 18 | 71 |
| CCCCCn1cc(C(=O)NC2CCCCCC2)c(=O)n2nc(-c3ccc(Cl)cc3)cc12 | > 1580 | 40 | > 10000 | 162 | 6.31 | > 10000 | 47 | 6.53 | 121 |
| CCCCCn1cc(C(=O)NCc2ccccc2)c(=O)n2nc(C)cc12 | 9.2 | – | 3690 | 52 | 358 | 3290 | – | 428 | 38 |
| CCCCCn1cc(C(=O)NC23CC4CC(CC(C4)C2)C3)c(=O)n2nc(C)c(-c3ccc(OC)cc3)c12 | > 28 | 4 | > 10000 | 60 | 350 | > 10000 | 5 | 434 | 36 |
| CCCCCn1cc(C(=O)NC2CCCCCC2)c(=O)n2nc(-c3ccc(Cl)cc3Cl)cc12 | > 270 | 39 | > 10000 | 77 | 37 | > 10000 | 49 | 40 | 61 |
| CCCCCn1cc(C(=O)NC2CCCCCC2)c(=O)n2nc(-c3ccccc3C)cc12 | > 1120 | 34 | > 10000 | 125 | 8.93 | > 10000 | 45 | 9.53 | 107 |
| CCCCCn1cc(C(=O)NC2CCCCC2)c(=O)n2nc(-c3ccco3)cc12 | > 1050 | 21 | > 10000 | 103 | 9.52 | > 10000 | 30 | 10.4 | 73 |
| CCCCCn1cc(C(=O)NC2CCCCC2)c(=O)n2nc(C(C)(C)C)cc12 | 55 | – | 720 | 115 | 12.3 | 675 | – | 14.2 | 85 |
| CCCCCn1cc(C(=O)NC2CCCCC2)c(=O)n2nc(-c3ccc(Cl)cc3Cl)cc12 | > 192 | 38 | > 10000 | 65 | 52 | > 10000 | 47 | 60 | 45 |
| CCCCCn1cc(C(=O)NC2CCCCC2)c(=O)n2nc(-c3ccccc3Cl)cc12 | > 212 | 34 | > 10000 | 55 | 47 | > 10000 | 40 | 52 | 37 |
| CCCCCn1cc(C(=O)NC2CCCCC2)c(=O)n2nc(-c3ccc(C)cc3)cc12 | > 175 | 20 | > 10000 | 93 | 57 | > 10000 | 25 | 62 | 63 |
| CCCCCn1cc(C(=O)NC2CCCCC2)c(=O)n2nc(CC)cc12 | 40 | – | 480 | 146 | 10.4 | 420 | – | 11.5 | 121 |
| CCCCCn1cc(C(=O)NC23CC4CC(CC(C4)C2)C3)c(=O)n2nc(-c3ccc(C)cc3)cc12 | > 2930 | 38 | > 10000 | 168 | 3.41 | > 10000 | 45 | 3.82 | 138 |
| CCCCCn1cc(C(=O)NC23CC4CC(CC(C4)C2)C3)c(=O)n2nc(-c3ccc(Cl)cc3Cl)cc12 | > 333 | 37 | > 10000 | 112 | 30 | > 10000 | 40 | 35 | 87 |
| CCCCCn1cc(C(=O)NC2CCCCC2)c(=O)n2nc(C)cc12 | 58 | – | 1580 | 54 | 22 | 1280 | – | 26 | 42 |
| CCCCCn1cc(C(=O)NC23CC4CC(CC(C4)C2)C3)c(=O)n2nc(C(C)(C)C)cc12 | 124 | – | 675 | 189 | 4.95 | 612 | – | 5.54 | 114 |
| CCCCCn1cc(C(=O)NC23CC4CC(CC(C4)C2)C3)c(=O)n2nc(C)c(Br)c12 | > 45 | 1 | > 10000 | 48 | 220 | > 10000 | 1 | 272 | 32 |
| CCCCCn1cc(C(=O)NC23CC4CC(CC(C4)C2)C3)c(=O)n2nc(-c3ccc(C)s3)cc12 | > 862 | 31 | > 10000 | 68 | 11.6 | > 10000 | 33 | 12.2 | 38 |
| CCCCCn1cc(C(=O)NC2CCCCC2)c(=O)n2nc(-c3ccc(Cl)cc3)cc12 | > 181 | 15 | > 10000 | 94 | 55 | > 10000 | 8 | 58 | 79 |
| CCCCCn1cc(C(=O)NC23CC4CC(CC(C4)C2)C3)c(=O)n2nc(-c3ccco3)cc12 | > 2030 | 34 | > 10000 | 124 | 4.92 | > 10000 | 40 | 5.14 | 107 |
| CCCCCn1cc(C(=O)NC23CC4CC(CC(C4)C2)C3)c(=O)n2nc(C)cc12 | 88 | – | 1460 | 75 | 12.7 | 1120 | – | 15.3 | 56 |
| CCCCCn1cc(C(=O)NC2CCCCCC2)c(=O)n2nc(C)cc12 | 51 | – | 642 | 63 | 10.3 | 527 | – | 12.4 | 44 |
| CCCCCn1cc(C(=O)NC2CCCCC2)c(=O)n2nc(-c3ccccc3)cc12 | 17 | – | 750 | 123 | 42 | 702 | – | 50 | 92 |
| CCCCCn1cc(C(=O)NC2CCCCCC2)c(=O)n2nc(-c3ccccc3)cc12 | 27 | – | 900 | 134 | 31 | 825 | – | 35 | 103 |
| CCCCCn1cc(C(=O)NC2CCCCCC2)c(=O)n2nc(CC)cc12 | 38 | – | 220 | 159 | 5.22 | 200 | – | 5.63 | 137 |
| CCCCCn1cc(C(=O)NC2CCC(C)CC2)c(=O)n2nc(C)cc12 (configuration not stated) | 23 | – | 2600 | 67 | 106 | 2430 | – | 120 | 48 |
